Only some compounds are listed: those with a hit (about 2.3% of all), similar ones and a draw of the others.
Rpn11 inh: inhibitors of human proteasome Rpn11; calls only at 20 µM; 0.59% of 360,000 active; human 26S proteasome, Ub4-pepOG fluorescence polarization; 20S core pre-blocked with epoxomicin; AID 588493;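 active = inhibition at 20 µM, scaled to each plate's controls, above about 33%, limit read from the data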
CRFBP-R2 agonist: agonists of human CRF-binding protein/CRF-R2 receptor complex; activation, % at 13.2 µM; 0.46% of 350,000 active; HEK293 CRF-R2/CRF-BP, calcium dye fluorescence (FLIPR); percent of saturating CRF peptide response;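 active = activation of at least 50%, plus an integration ratio under a set limit after plate pattern correction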;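 note: plate controls were neutral control wells without compound for no effect and CRF at EC100 for full effect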
HNF4A DNA FP: change in binding of human HNF4 alpha to DNA; P41235; HNF4a-FITC DNA binding, fluorescence polarization, 1 h; activity change, % at 10 µM; 0.3% of 360,000 active; in the data active = activity change above about 30%, passing the limit was not always enough
Target sequence (P41235 whole entry, looked up): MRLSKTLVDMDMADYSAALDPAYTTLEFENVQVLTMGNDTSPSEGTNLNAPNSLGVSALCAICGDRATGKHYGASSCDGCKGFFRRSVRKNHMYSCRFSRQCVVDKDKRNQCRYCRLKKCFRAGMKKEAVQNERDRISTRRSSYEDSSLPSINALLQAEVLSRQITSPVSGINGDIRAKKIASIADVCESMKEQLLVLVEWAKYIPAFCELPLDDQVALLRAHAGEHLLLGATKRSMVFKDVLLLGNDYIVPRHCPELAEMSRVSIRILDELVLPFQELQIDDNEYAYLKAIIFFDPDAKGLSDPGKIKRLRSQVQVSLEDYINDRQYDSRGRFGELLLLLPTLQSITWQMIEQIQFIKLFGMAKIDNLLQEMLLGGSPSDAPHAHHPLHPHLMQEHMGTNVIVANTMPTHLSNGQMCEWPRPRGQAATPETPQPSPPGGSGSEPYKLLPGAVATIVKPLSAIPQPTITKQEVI
CSN deneddyl inh: CSN deneddylation inhibition | Purified CSN, SCF-Nedd8-OG deneddylation, fluorescence polarization | inhibition, % at 12.5 µM | 0.38% of 360,000 active | AID 651999;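 active = pattern-corrected inhibition above about 35%, with an unprinted fluorescence ratio check between 0.5 and 1.5, limit read from the data, passing the limit was not always enough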;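 note: 0% = enzyme with substrate and 100% = substrate without enzyme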
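assay system = purified human Csn5 enzyme expressed in HEK293T cells | amount = 0.24 nM enzyme | buffer or medium = Tris/NaCl/DTT buffer, pH 7.5 | reagent = 10 nM SCFSkp2-Nedd8OG | compound = one concentration, 12.5 µM, 0.25% DMSO | times = 90 min reaction at room temperature | signal = FP | read-out basis = % inhibition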
TPT1 inhibitor: blocks Candida albicans tRNA 2'-phosphotransferase; recombinant caTPT1, FP RNA substrate dephosphorylation; inhibition, % at 5 µM; 0.81% of 300,000 active; AID 1962;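 active = inhibition above the mean of all tested compounds plus 3 SD, set per screening campaign, cut at about 24% in these data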;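 note: plate controls were DMSO alone for no effect and ferristatin control at 100 nM for full effect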
CRFBP-R2 block: CRF-BP/CRF-R2 complex antagonism; HEK293 CRF-R2/CRF-BP, CRF-induced calcium fluorescence; inhibition, % at 11.8 µM; 0.59% of 350,000 active; AID 588475;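 active = inhibition of the ligand-induced calcium signal above about 50% at the single tested concentration, limit read from the data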
TPT1 inh confirm: TPT1 (C. albicans) inhibition, confirmation; shares compounds with TPT1 inhibitor; recombinant caTPT1, fluorescence polarization, RNase T1 coupled; inhibition, % at 5 µM; 74% of 2,400 active;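 active = inhibition above the primary screen limit, the mean inhibition of all tested compounds plus 3 SD, cut at about 25% in these data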
RNase T1 counter: blocks Aspergillus oryzae RNase T1, a TPT1 counter-screen | inhibition, % at 5 µM | shares compounds with TPT1 inhibitor | RNase T1 cleavage, fluorescence polarization, 1536-well | 83% of 2,400 active | AID 2153;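 active = inhibition above the solvent-only control well mean plus 3 SD, limit set per screening run, cut at about 23% in these data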;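 note: plate controls were DMSO wells with enzyme for no effect and wells without RNase T1 for full effect; inhibitors block cleavage so intact labeled substrate keeps polarization high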
Rpn11 confirm: Rpn11 inhibition confirmation, single concentration; shares compounds with Rpn11 inh; purified human 26S proteasome, Ub4-pepOG fluorescence polarization; proteasome pretreated with epoxomicin; inhibition, % at 20 µM; 29% of 1,900 active
MMP-2 counter-1: MMP-2 (human) inhibition counter-screen. recombinant MMP-2, FRET peptide cleavage fluorescence. AID 602330. 4% of 1,900 active. inhibition, % at 20 µM. shares compounds with Rpn11 inh;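 note: human MMP-2 activated beforehand with APMA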
Thrombin FP: counter-screen for RPN11 inhibitors: inhibition of bovine thrombin. shares compounds with Rpn11 inh. AID 602333. bovine thrombin cleavage of Ub4-pepOG, fluorescence polarization. inhibition, % at 20 µM. 13% of 1,900 active;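 active = mean inhibition at least 40% at 20 µM, or signal 3 deviations below plate average, so some actives read negative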;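 note: plate controls were thrombin with DMSO for no effect and buffer wells lacking thrombin for full effect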
CSN5 deneddyl: Csn5 (human) deneddylation inhibition, single-concentration validation; shares compounds with CSN deneddyl inh; Csn5 deneddylation of SCF-Nedd8OG, fluorescence polarization, 90 min; inhibition, % at 16.6 µM; 62% of 540 active; AID 720654; in the data active = inhibition above about 50%;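 note: 0% = DMSO with enzyme and 100% = no enzyme wells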
MMP-2 counter-2: blocks human MMP-2 in a CSN deneddylation counter-screen; 33% of 540 active; AID 720655; shares compounds with CSN deneddyl inh; recombinant MMP-2, FRET substrate fluorescence, 60 min; inhibition, % at 16.6 µM;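 active = corrected plate-normalized z-score of 5 or more, or -5 or less, or inhibition of 15% or more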;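 note: plate controls were DMSO wells with enzyme for no effect and buffer wells lacking MMP-2 for full effect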
Thrombin counter: blocks bovine thrombin in a CSN deneddylation counter-screen. shares compounds with CSN deneddyl inh. bovine thrombin cleavage of Ub4-pepOG, fluorescence polarization. inhibition, % at 16.6 µM. 49% of 540 active;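 active = inhibition at or above a set limit, with a fluorescence interference ratio between 0.5 and a set maximum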
HNF4A confirm: change in binding of human HNF4 alpha to DNA, retest. shares compounds with HNF4A DNA FP. HNF4A-FITC DNA binding, fluorescence polarization, 1 h. activity change, % at 12.5 µM. 99% of 210 active; call rule not given here
* marks the source's active call; other numbers are inactive results; i = inactive; . = not tested or not shown; + = active, no number. Cut-off read from the data, not from the text of the source, unless noted: active = inhibition above about 40%; inactive = the rest.

SMILES	Rpn11 inh	CRFBP-R2 agonist	HNF4A DNA FP	CSN deneddyl inh	TPT1 inhibitor	CRFBP-R2 block	TPT1 inh confirm	RNase T1 counter	CSN5 deneddyl	MMP-2 counter-2	Thrombin counter	HNF4A confirm	others
CCCCn1c(N)c(N(CCOC)C(=O)CSc2ccccc2C)c(=O)[nH]c1=O	i	-1	0	11	2	-2	.	.	.	.	.	.
COc1ccc(N/C=C/c2nc(SC)nnc2C)cc1	.	37	45*	28	111*	-73	108*	111*	.	.	.	62*
CCN1C(=O)CS/C1=C(\C#N)S(=O)(=O)c1ccccc1	+	6	40*	-1	104*	-9	80*	90*	.	.	.	43*	Rpn11 confirm=34;MMP-2 counter-1=16;Thrombin FP=23
Cn1c(Cn2c(=O)sc3ccccc32)nnc1SCC(=O)NCc1ccc2c(c1)OCO2	i	1	-5	1	-3	0	.	.	.	.	.	.
CC1=NN(c2ccccc2)C(c2ccco2)C1 (stereo unspecified)	i	-2	4	-2	.	7	.	.	.	.	.	.
CN(CC(=O)Nc1cccc(S(=O)(=O)N(C)c2ccccc2)c1)Cc1cccs1	i	-1	0	-1	.	14	.	.	.	.	.	.
COC(=O)c1ccccc1NC(=O)C1CC(=O)N(c2ccc(F)cc2)C1 (stereo unspecified)	i	-4	3	0	-1	-6	.	.	.	.	.	.
Cc1cc(/C=C2\SC(=S)NC2=O)c(C)n1-c1cccc(O)c1	.	6	97*	66*	90*	3	85*	98*	37	19*	66*	.
COc1cc(/C=C2/SC(=S)N(Cc3ccccc3)C2=O)ccc1O	.	41	69*	57*	24*	-49	37*	46*	58*	-7	52	.
CC(NS(=O)(=O)c1ccc(Br)s1)c1ccccc1 (stereo unspecified)	i	0	8	4	-1	1	.	.	.	.	.	.
CSc1nnc(C)c(/C=C/Nc2ccc(Cl)cc2)n1	.	36	59*	-1	154*	-60	121*	117*	.	.	.	55*
Cc1ccc(-n2nc3c(N4CCC(C(=O)N5CCC(C(N)=O)CC5)CC4)nnc(C)c3c2C)cc1	.	6	49*	30	35*	0	40*	48*	.	.	.	48*
CC(C)N1CCc2c(sc(NC(=O)c3ccc4ccccc4c3)c2C(N)=O)C1	.	124*	63*	57*	96*	-115	90*	96*	+	1	48*	.
Cc1cc(/C=C2\SC(=S)N(C)C2=O)c(C)n1-c1ccc(O)cc1	.	13	79*	51*	120*	-25	129*	129*	181*	5	62*	.
Cc1c(C(=O)N2CCCCC2)oc2ccccc12	i	-1	-3	2	.	2	.	.	.	.	.	.

From PubChem
